From ChEMBL document CHEMBL1153824, “Novel isothiourea derivatives as potent neuroprotectors and cognition enhancers: synthesis, biological and physicochemical properties” (J Med Chem, 2009)
Calls of active or inactive are those of the source. The rule behind the calls is not given here.

Columns and labels:
Rattus norvegicus [1] = species on record: Rattus norvegicus; experiment: Agonist activity at AMPA receptor in rat purkinje neurons assessed as potentiation of 500 uM kainate-induced transmembrane current at 50 uM relative to kainate; assay type: functional
Summary of the method: (§1)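 Whole-cell patch-clamp on Purkinje neurons freshly dissociated from cerebellum of 14-18 day old rats. Slices were incubated 1 h in saline, then treated with Pronase and collagenase at 34 °C under O2 and triturated. Extracellular saline was HEPES-buffered, pH 7.32, with KCl/EGTA/ATP pipette solution. Agonist (kainate or glutamate) was applied with or without compound by fast perfusion. Potentiation was taken relative to the agonist-alone current.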

[2] = molecular target: T1, Glutamate NMDA receptor (Rattus norvegicus) (UniProt P35439+Q00959+Q00960+Q00961+Q62645+Q8VHN2+Q9R1M7); experiment: Antagonist activity at NMDA receptor in rat cerebral cortex neurons assessed as 10000 uM NMDA-induced current at 30 uM relative to control; assay type: functional, tissue-based; parameters: scale not given: the % may be the effect or the level left
Summary of the method: (§2)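 Whole-cell currents were evoked by NMDA (50, 100, 5000 or 10000 µM) in a heterogeneous primary culture of rat cerebral cortex neurons. Compound was tested at 0.5-30 µM. Current amplitude was expressed as percent of the NMDA-alone control.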

[3] = molecular target: T1, Glutamate NMDA receptor (Rattus norvegicus); experiment: Antagonist activity at NMDA receptor in rat cerebral cortex neurons assessed as 100 uM NMDA-induced current at 10 uM relative to control; assay type: functional, tissue-based; parameters: scale not given: the % may be the effect or the level left; summary of the method: as §2
Rattus norvegicus [4] = species on record: Rattus norvegicus; experiment: Agonist activity at AMPA receptor in rat purkinje neurons assessed as potentiation of 1000 uM kainate-induced transmembrane current at 30 uM by patch-clamp technique relative to kainate; assay type: functional; summary of the method: as §1
[5] = molecular target: T1, Glutamate NMDA receptor (Rattus norvegicus); experiment: Antagonist activity at NMDA receptor in rat cerebral cortex neurons assessed as 50 uM NMDA-induced current at 2 uM relative to control; assay type: functional, tissue-based; parameters: scale not given: the % may be the effect or the level left; summary of the method: as §2
[6] = molecular target: T1, Glutamate NMDA receptor (Rattus norvegicus); experiment: Antagonist activity at NMDA receptor in rat cerebral cortex neurons assessed as 50 uM NMDA-induced current at 30 uM relative to control; assay type: functional, tissue-based; parameters: scale not given: the % may be the effect or the level left; summary of the method: as §2
[7] = molecular target: T1, Glutamate NMDA receptor (Rattus norvegicus); experiment: Antagonist activity at NMDA receptor in rat cerebral cortex neurons assessed as 100 uM NMDA-induced current at 2 uM relative to control; assay type: functional, tissue-based; parameters: scale not given: the % may be the effect or the level left; summary of the method: as §2
[8] = molecular target: T1, Glutamate NMDA receptor (Rattus norvegicus); experiment: Antagonist activity at NMDA receptor in rat cerebral cortex neurons assessed as 5000 uM NMDA-induced current at 30 uM relative to control; assay type: functional, tissue-based; parameters: scale not given: the % may be the effect or the level left; summary of the method: as §2
Rattus norvegicus [9] = species on record: Rattus norvegicus; experiment: Agonist activity at AMPA receptor in rat purkinje neurons assessed as potentiation of glutamate-induced transmembrane current at 30 uM by patch-clamp technique relative to kainate; assay type: functional; summary of the method: as §1
[10] = molecular target: T1, Glutamate NMDA receptor (Rattus norvegicus); experiment: Antagonist activity at NMDA receptor in rat cerebral cortex neurons assessed as 5000 uM NMDA-induced current at 2 uM relative to control; assay type: functional, tissue-based; parameters: scale not given: the % may be the effect or the level left; summary of the method: as §2
[11] = molecular target: T1, Glutamate NMDA receptor (Rattus norvegicus); experiment: Antagonist activity at NMDA receptor in rat cerebral cortex neurons assessed as 10000 uM NMDA-induced current at 0.5 uM relative to control; assay type: functional, tissue-based; parameters: scale not given: the % may be the effect or the level left; summary of the method: as §2
Rattus norvegicus [12] = species on record: Rattus norvegicus; experiment: Agonist activity at AMPA receptor in rat purkinje neurons assessed as potentiation of 4000 uM kainate-induced transmembrane current at 30 uM by patch-clamp technique relative to kainate; assay type: functional; summary of the method: as §1
[13] = molecular target: T1, Glutamate NMDA receptor (Rattus norvegicus); experiment: Antagonist activity at NMDA receptor in rat cerebral cortex neurons assessed as 100 uM NMDA-induced current at 5 uM relative to control; assay type: functional, tissue-based; parameters: scale not given: the % may be the effect or the level left; summary of the method: as §2
[14] = molecular target: T1, Glutamate NMDA receptor (Rattus norvegicus); experiment: Antagonist activity at NMDA receptor in rat cerebral cortex neurons assessed as 100 uM NMDA-induced current at 30 uM relative to control; assay type: functional, tissue-based; parameters: scale not given: the % may be the effect or the level left; summary of the method: as §2
Rattus norvegicus [15] = species on record: Rattus norvegicus; experiment: Agonist activity at AMPA receptor in rat purkinje neurons assessed as potentiation of 500 uM glutamate-induced transmembrane current at 30 uM relative to glutamate; assay type: functional; summary of the method: as §1
[16] = molecular target: T1, Glutamate NMDA receptor (Rattus norvegicus); experiment: Antagonist activity at NMDA receptor in rat cerebral cortex neurons assessed as 5000 uM NMDA-induced current at 10 uM relative to control; assay type: functional, tissue-based; parameters: scale not given: the % may be the effect or the level left; summary of the method: as §2
[17] = molecular target: T1, Glutamate NMDA receptor (Rattus norvegicus); experiment: Antagonist activity at NMDA receptor in rat cerebral cortex neurons assessed as 10000 uM NMDA-induced current at 5 uM relative to control; assay type: functional, tissue-based; parameters: scale not given: the % may be the effect or the level left; summary of the method: as §2
[18] = molecular target: T1, Glutamate NMDA receptor (Rattus norvegicus); experiment: Antagonist activity at NMDA receptor in rat cerebral cortex neurons assessed as 50 uM NMDA-induced current at 1 uM relative to control; assay type: functional; parameters: scale not given: the % may be the effect or the level left; summary of the method: as §2
[19] = molecular target: T1, Glutamate NMDA receptor (Rattus norvegicus); experiment: Antagonist activity at NMDA receptor in rat cerebral cortex neurons assessed as 50 uM NMDA-induced current at 10 uM relative to control; assay type: functional, tissue-based; parameters: scale not given: the % may be the effect or the level left; summary of the method: as §2
[20] = molecular target: T1, Glutamate NMDA receptor (Rattus norvegicus); experiment: Antagonist activity at NMDA receptor in rat cerebral cortex neurons assessed as 50 uM NMDA-induced current at 0.5 uM relative to control; assay type: functional, tissue-based; parameters: scale not given: the % may be the effect or the level left; summary of the method: as §2
[21] = molecular target: T1, Glutamate NMDA receptor (Rattus norvegicus); experiment: Antagonist activity at NMDA receptor in rat cerebral cortex neurons assessed as 5000 uM NMDA-induced current at 0.5 uM relative to control; assay type: functional, tissue-based; parameters: scale not given: the % may be the effect or the level left; summary of the method: as §2
[22] = molecular target: T1, Glutamate NMDA receptor (Rattus norvegicus); experiment: Antagonist activity at NMDA receptor in rat cerebral cortex neurons assessed as 5000 uM NMDA-induced current at 5 uM relative to control; assay type: functional, tissue-based; parameters: scale not given: the % may be the effect or the level left; summary of the method: as §2
[23] = molecular target: T1, Glutamate NMDA receptor (Rattus norvegicus); experiment: Antagonist activity at NMDA receptor in rat cerebral cortex neurons assessed as 10000 uM NMDA-induced current at 2 uM relative to control; assay type: functional, tissue-based; parameters: scale not given: the % may be the effect or the level left; summary of the method: as §2
[24] = molecular target: T1, Glutamate NMDA receptor (Rattus norvegicus); experiment: Antagonist activity at NMDA receptor in rat cerebral cortex neurons assessed as 50 uM NMDA-induced current at 5 uM relative to control; assay type: functional, tissue-based; parameters: scale not given: the % may be the effect or the level left; summary of the method: as §2
[25] = molecular target: T1, Glutamate NMDA receptor (Rattus norvegicus); experiment: Antagonist activity at NMDA receptor in rat cerebral cortex neurons assessed as 5000 uM NMDA-induced current at 1 uM relative to control; assay type: functional, tissue-based; parameters: scale not given: the % may be the effect or the level left; summary of the method: as §2
[26] = molecular target: T1, Glutamate NMDA receptor (Rattus norvegicus); experiment: Antagonist activity at NMDA receptor in rat cerebral cortex neurons assessed as 100 uM NMDA-induced current at 0.5 uM relative to control; assay type: functional, tissue-based; parameters: scale not given: the % may be the effect or the level left; summary of the method: as §2
Rattus norvegicus [27] = species on record: Rattus norvegicus; experiment: Agonist activity at AMPA receptor in rat purkinje neurons assessed as increase in potentiation of kainate-induced transmembrane current at 30 uM by patch-clamp technique relative to S-ethyl-N-allyl-N',N'-dibenzylisothiourea hydroiodide; assay type: functional
Rattus norvegicus [28] = species on record: Rattus norvegicus; experiment: Agonist activity at AMPA receptor in rat purkinje neurons assessed as potentiation of kainate-induced transmembrane current at 30 uM by patch-clamp technique relative to kainate; assay type: functional; summary of the method: as §1
[29] = molecular target: T1, Glutamate NMDA receptor (Rattus norvegicus); experiment: Antagonist activity at NMDA receptor in rat cerebral cortex neurons assessed as 100 uM NMDA-induced current at 1 uM relative to control; assay type: functional, tissue-based; parameters: scale not given: the % may be the effect or the level left; summary of the method: as §2
[30] = molecular target: T1, Glutamate NMDA receptor (Rattus norvegicus); experiment: Antagonist activity at NMDA receptor in rat cerebral cortex neurons assessed as 10000 uM NMDA-induced current at 1 uM relative to control; assay type: functional, tissue-based; parameters: scale not given: the % may be the effect or the level left; summary of the method: as §2
[31] = molecular target: T1, Glutamate NMDA receptor (Rattus norvegicus); experiment: Antagonist activity at NMDA receptor in rat cerebral cortex neurons assessed as 10000 uM NMDA-induced current at 10 uM relative to control; assay type: functional, tissue-based; parameters: scale not given: the % may be the effect or the level left; summary of the method: as §2

With `C=CC/N=C(\SCC)N(Cc1ccccc1)Cc1ccccc1` the Activity (Rattus norvegicus [1]) was “Active”, the Activity [2] was 3% and the Activity [3] was 23%. For the same compound, the Activity (Rattus norvegicus [4]) was 290%, the Activity [5] was 48% and the Activity [6] was 11%. The Activity [7] was 55%, the Activity [8] was 4% and the Activity (Rattus norvegicus [9]) was “Active”. For the same compound, the Activity [10] was 36%, the Activity [11] was 45% and the Activity (Rattus norvegicus [12]) was 132%. It also gave an Activity [13] of 35%, an Activity [14] of 8% and a fold change (FC) (Rattus norvegicus [15]) of 26.9. It also gave an Activity [16] of 14%, an Activity [17] of 16% and an Activity [18] of 68%. It also gave an Activity [19] of 31%, an Activity [20] of 98% and an Activity [21] of 59%. The Activity [22] was 20%, the Activity [23] was 26% and the Activity [24] was 34%. The Activity [25] was 35%, the Activity [26] was 99% and the Activity (Rattus norvegicus [27]) was 5%. The Activity (Rattus norvegicus [28]) was “Active”, the Activity [29] was 48% and the Activity [30] was 35%. The Activity [31] was 10%.

`NS(=O)(=O)c1cc2c(cc1Cl)NC(C1CC3C=CC1C3)NS2(=O)=O` (configuration not stated) was tested, and the Activity (Rattus norvegicus [1]) was “Active”, the Activity (Rattus norvegicus [4]) was 150% and the Activity (Rattus norvegicus [9]) was “Active”. The Activity (Rattus norvegicus [12]) was 60%, the fold change (FC) (Rattus norvegicus [15]) was 7 and the Activity (Rattus norvegicus [28]) was “Active”.
